Only some compounds are listed: those with a hit (about 0.86% of all), similar ones and a draw of the others.
APJ agonist: APJ receptor agonism | activation, % at 20 µM | AID 2520 | CHO-K1 APJ PathHunter beta-arrestin, luminescence; 0% DMSO wells, 100% apelin | 330,000 tested, 0.11% active | P35414;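 active = activation more than six SD over the plate average, tested at 20 µM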;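 note: 0% = DMSO alone and 100% = apelin-13 at 10 nM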
Target sequence (P35414 whole entry, looked up): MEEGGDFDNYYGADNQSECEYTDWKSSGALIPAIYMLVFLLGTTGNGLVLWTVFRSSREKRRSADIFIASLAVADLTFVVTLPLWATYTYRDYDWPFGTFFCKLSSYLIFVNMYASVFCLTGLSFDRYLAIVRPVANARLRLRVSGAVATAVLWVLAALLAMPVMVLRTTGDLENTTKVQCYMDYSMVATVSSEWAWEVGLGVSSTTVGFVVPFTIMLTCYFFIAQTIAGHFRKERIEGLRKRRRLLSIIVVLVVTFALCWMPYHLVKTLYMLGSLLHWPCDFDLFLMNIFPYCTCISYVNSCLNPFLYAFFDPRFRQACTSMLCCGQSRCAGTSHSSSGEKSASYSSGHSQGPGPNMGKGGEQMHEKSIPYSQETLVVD
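Material: engineered CHO-K1 APJ arrestin reporter cells; amount: 1000 CHO-K1 reporter cells seeded per well; incubation: compound stimulation 90 min at 25 °C, detection 60 min; signal: luminescent beta-gal fragment complementation, chemiluminescent substrate; read-out basis: APJ agonist activity; controls: DMSO-only wells as negative, 10 nM Apelin-13 as positive control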
iPSC survival up: enhancers of human iPSC single-cell survival. hiPSC single-cell survival, ATPlite luminescence; 100% = ROCK inhibitor wells, 0% = DMSO. survival enhancement, % at 20 µM. 360,000 tested, 0.044% active. AID 602274; in the data active = survival enhancement above about 18%;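 note: cells exposed to compounds for 16 hours before the ATP read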
APJ antagonist: APJ receptor antagonism. AID 2521. CHO-K1 APJ beta-arrestin complementation, luminescence. 330,000 tested, 0.32% active. P35414. inhibition, % at 20 µM;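 active = inhibition above about 40% at 20 µM, limit read from the data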;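 note: cells challenged with 10 nM apelin-13 agonist together with compound; plate controls were apelin-13 plus DMSO wells for no effect and DMSO wells lacking apelin-13 for full effect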
CCR6 antagonist: CCR6 (human) receptor antagonism; inhibition, % at 20 µM; P51684; CHO-K1 CCR6 PathHunter beta-arrestin, luminescence, CCL20-stimulated; 340,000 tested, 0.49% active;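 active = compounds whose inhibition of the agonist-driven luminescence signal at 20 µM reaches about 50%, limit read from the data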;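 note: cells stimulated with CCL20 at 14 nM final; plate controls were DMSO with CCL20 for no effect and DMSO without agonist for full effect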
Target sequence (P51684 whole entry, looked up): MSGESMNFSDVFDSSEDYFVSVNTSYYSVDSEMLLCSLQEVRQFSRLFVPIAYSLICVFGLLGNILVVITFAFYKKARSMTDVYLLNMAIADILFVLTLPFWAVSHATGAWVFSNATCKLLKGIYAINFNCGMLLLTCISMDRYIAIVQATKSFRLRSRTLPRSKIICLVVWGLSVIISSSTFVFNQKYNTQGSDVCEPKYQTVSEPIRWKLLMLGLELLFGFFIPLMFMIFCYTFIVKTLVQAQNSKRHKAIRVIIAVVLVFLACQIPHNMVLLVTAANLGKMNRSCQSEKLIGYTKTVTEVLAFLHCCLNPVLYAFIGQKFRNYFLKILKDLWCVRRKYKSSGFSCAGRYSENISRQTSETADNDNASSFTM
CXCR6 block: blocks human CXCR6 beta-arrestin recruitment; O00574; CHO-K1 PathHunter CXCR6 beta-arrestin, luminescence; inhibition, % at 20 µM; 360,000 tested, 0.36% active; AID 602244; in the data active = inhibition above about 34%, passing the limit was not always enough;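 note: antagonist mode with CXCL16 agonist at 10 nM final; 0% = 10 nM CXCL16 with DMSO and 100% = unstimulated wells without agonist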
DAGLB inhibitor: blocks human DAGLB lipase activity; Q8NCG7; HEK293T DAGLB membrane lysate, EnzChek fluorogenic substrate; inhibition, % at 5.17 µM; 340,000 tested, 0.059% active; AID 504411; in the data active = inhibition above about 34%;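 note: 0% = enzyme with vehicle and 100% = wells lacking enzyme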
APJ antag confirm: APJ receptor antagonism confirmation; inhibition, % at 20 µM; APJ beta-arrestin recruitment, luminescence, antagonist mode; shares compounds with APJ antagonist; 950 tested, 66% active; in the data active = inhibition above about 50%
DAGLB inh conf: DAGLB (human) inhibition, confirmation screen; shares compounds with DAGLB inhibitor; HEK293T DAGLB membrane lysate, EnzChek fluorogenic substrate; inhibition, % at 5.17 µM; 190 tested, 73% active;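 active = mean inhibition over triplicate wells above a set limit taken from the primary lipase screen, cut at about 34% in these data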;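 note: 0% = DAGLB with DMSO and 100% = wells lacking DAGLB enzyme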
CXCR6 antag conf: confirmation of human CXCR6 receptor antagonists | CHO-K1 CXCR6 PathHunter beta-arrestin, luminescence | shares compounds with CXCR6 block | 700 tested, 65% active | inhibition, % at 20 µM | AID 602409;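 active = mean inhibition over four retests above 40%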;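 note: receptor stimulated with 10 nM CXCL16 agonist; beta-galactosidase fragment complementation upon beta-arrestin recruitment to receptor; plate controls were CXCL16 plus DMSO for no effect and DMSO without CXCL16 for full effect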
An asterisk follows results filed as active; i = inactive; · = no result shown.

SMILES	APJ agonist	iPSC survival up	APJ antagonist	CCR6 antagonist	CXCR6 block	DAGLB inhibitor	APJ antag confirm	others
CCn1c(=O)cc(NC2=NCC(C)CN2c2cccc(Cl)c2)n(C)c1=O (stereo not drawn)	-9.8	-1.2	61.5*	66.2*	57.1*	4.3	110.2*	CXCR6 antag conf=59.5*
O=C(CNS(=O)(=O)c1ccccc1)OCC(=O)c1cccc([N+](=O)[O-])c1	-4.2	1.9	45.7*	47.4	30.9	1.7	87.3*
Oc1cccc2ccc(/C=C/c3cccs3)nc12	-8.0	-1.2	52.7*	72.4*	50.2*	-6.1	51.3*	CXCR6 antag conf=51.2*
CC(=O)Nc1ccc2[nH]c(C)cc(=O)c2c1	-4.6	4.3	-30.0	-10.6	-17.2	1.4	·
C/C(=N\NC(=O)c1cc(Br)ccc1O)c1ccccn1	-13.1	-0.5	44.1*	54.1*	39.5	2.9	32.5
CCc1c(C(=O)N2CCCN(C)CC2)csc1C	-3.5	0.4	22.2	-3.6	4.5	-2.7	·
O=C(Cn1cnc2ccc(Cl)cc2c1=O)c1cccs1	-2.3	6.1	9.6	-7.8	5.0	0.0	·
Cc1ccsc1/C=C/c1ccc2cccc(O)c2n1	-11.0	2.8	45.6*	74.3*	59.5*	-12.1	41.3	CXCR6 antag conf=66.4*
O=C(COc1ccc(Cl)cc1Cl)N1CCN(C(=O)c2ccco2)CC1	-1.2	0.4	12.7	-1.9	-14.9	-1.8	·
C[C@H]1CN([C@@H](C)CO)C(=O)c2cc(Br)cnc2O[C@H]1CN(C)C(=O)C1CC1	·	2.6	·	·	3.3	2.5	·
Oc1ccccc1CN1CCCC(N2CCN(c3cccc(C(F)(F)F)c3)CC2)C1 (stereo not drawn)	-1.9	-0.3	4.6	19.9	26.7	1.6	·
O=C(O)c1ccc(N=N/C(=N\Nc2ccc(C(=O)O)cc2)c2ccccc2)cc1	-6.6	0.6	54.9*	49.4	25.2	38.6*	84.1*	DAGLB inh conf=29.0
CCCN(CCC)c1nc(-c2ccccn2)nc2ccccc12	-10.0	-0.8	41.2*	34.7	36.8	-3.6	80.4*
CN(C)c1ccc(N=Nc2ccc(S(=O)(=O)O)cc2)c2ccccc12	-8.1	-1.7	41.0*	62.0*	42.4*	48.2*	92.3*	DAGLB inh conf=51.6*
CCN1CCN(C(=S)NC(=O)c2cccs2)CC1	0.4	0.0	19.0	14.4	-3.3	-0.8	·
COC(=O)c1ccccc1-c1c2ccc(=N)cc-2oc2cc(N)ccc12	-9.0	3.1	49.4*	67.0*	45.2*	i	74.7*	CXCR6 antag conf=62.0*
Brc1ccc(N=Nc2ccc3ccccc3n2)cc1	-13.5	-0.6	49.0*	31.2	15.5	1.8	53.6*
COc1ccc(C(C)(O)c2nc(-c3cccc(C(F)(F)F)c3)cs2)cc1 (stereo not drawn)	·	-2.3	·	·	-6.9	·	·
CN(C(=O)CSC1=Nc2ccccc2C2=NC(c3ccccc3)C(=O)N12)C1CCCCC1 (stereo not drawn)	-17.3	4.1	47.2*	52.4*	47.2*	-4.3	61.0*
O=C(Nc1csc([N+](=O)[O-])c1)Nc1ccccc1Cl	-2.1	-0.7	5.6	24.1	-4.6	-0.1	·
Cc1ccc(NC(=S)NNc2ccc(C(=O)O)cc2[N+](=O)[O-])cc1C	-6.2	1.1	42.0*	36.3	40.9*	4.8	49.9	CXCR6 antag conf=42.2*
CCOC(CCNC(=O)c1cn(CC(C)C)c(=O)c2c1c1ccccc1n2C)OCC	-2.7	3.3	0.4	1.6	0.5	-3.5	·
COc1ccc(CCNC(=O)c2cc(-c3ccccc3)c(N3CCOCC3)s2)c(OC)c1OC	4.0	0.2	-18.6	4.8	12.2	-1.7	·
Cc1cc(C)c2c(=O)n(CC(=O)Nc3ccc(Br)c(C)c3)sc2n1	3.2	-0.6	-1.6	8.4	-10.0	-3.0	·
CC(C)(C)c1ccc(-n2nc(C#N)c(Cl)cc2=O)cc1	-1.5	0.4	60.0*	49.8	60.8*	·	83.4*	CXCR6 antag conf=69.5*
SMILES	APJ agonist	iPSC survival up	APJ antagonist	CCR6 antagonist	CXCR6 block	DAGLB inhibitor	APJ antag confirm	others
Cc1ccc(-c2nc3c(c(=O)[nH]c(=O)n3Cc3ccccc3)n2Cc2ccccc2)o1	·	-0.5	·	23.2	17.6	11.1	·
Cc1ccc2oc(Nc3nc(-c4ccccc4)cc(=O)[nH]3)nc2c1	-8.4	·	54.1*	58.3*	·	·	62.4*
O=C(CC(=O)c1cc(Cl)ccc1O)c1ccccc1	-5.1	-2.4	1.9	48.1	24.2	-4.7	·
Fc1ccc(NC(=S)NNc2ncc(C(F)(F)F)cc2Cl)c(F)c1	-7.0	-1.8	72.1*	91.9*	80.8*	-2.3	98.5*	CXCR6 antag conf=75.8*
Nc1nc2cc(Cl)ccc2cc1C(=O)NCCCc1ccccc1	·	0.2	·	·	-9.7	·	·
Cc1ccc(NC(=S)N(CCC(C)C)C(C)c2ccncc2)c(Cl)c1 (stereo not drawn)	1.3	-0.6	7.5	8.1	-13.5	-1.6	·
COC(=O)N/N=C/c1cc(N=Nc2ccccc2)ccc1O	0.9	-0.5	-16.6	39.2	28.7	12.7	·
Oc1ccccc1N=Nc1nc(-c2ccccc2)c(-c2ccccc2)[nH]1	-12.0	-6.4	61.5*	70.2*	32.7	38.2*	104.0*	DAGLB inh conf=52.5*
N#Cc1ccccc1OCC(=O)Nc1nc(-c2ccccn2)cs1	·	6.1	·	·	7.6	-4.4	·
Cc1ccc(OCCN2C(=O)c3ccccc3C2=O)c([N+](=O)[O-])c1	-4.8	3.3	47.9*	46.3	52.8*	-0.9	66.2*	CXCR6 antag conf=58.3*
O=C(CSc1n[nH]c(-c2ccc(Br)cc2)n1)N1CCOCC1	-3.2	-0.8	5.6	9.8	4.6	0.5	·
Cc1ccc(NS(=O)(=O)c2ccc(C(=O)NCC(c3ccco3)N3CCCCC3)cc2)cc1 (stereo not drawn)	0.3	-0.3	-0.1	3.3	-7.3	0.8	·
CCN(Cc1ccccc1)c1ccc(N=Nc2nn(C)c(C)c2[N+](=O)[O-])cc1	-7.3	0.2	44.3*	63.7*	48.8*	58.8*	112.9*	DAGLB inh conf=55.8*
FC(F)(F)c1cnc(NNC(=S)Nc2ccc(Cl)cc2)c(Cl)c1	-9.7	-1.4	64.4*	94.4*	72.2*	-10.0	116.7*	CXCR6 antag conf=84.5*
C/C(=N\NC(=O)c1cccc(Br)c1)c1ccccn1	-18.1	0.0	66.6*	65.3*	30.6	-1.8	59.3*

Compound activity deposited in PubChem BioAssay by several laboratories.
